Source: PubChem (Broad Institute)
PGC1a Ac signal: compounds raising PGC1a acetylation signal, primary screen, PGC1a modulator project, cell-based, U2OS, AlphaScreen, signal-increasing mode. overnight. activation, % at 15.6 µM. 350,000 tested, 0.21% active. AID 651723, 2012;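 active = every replicate reaching activation of at least 50%, whatever the mean replicate activation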;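 note: hits raise the AlphaScreen acetylation signal above neutral controls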
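Incubation: overnight compound treatment, 37 °C. System: U2OS cells transduced with flag-tagged PGC1a and GCN5 acetyltransferase. Detection: AlphaScreen lysate read. Compound: single-point compound dosing.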
Hits are given with their value; n = inactive. This is one part of a sample in which hits are shown more often than they occur.

SMILES	PGC1a Ac signal
CC(C)NC(=O)N(C)C[C@H]1Oc2c(NS(=O)(=O)c3cn(C)cn3)cccc2C(=O)N([C@@H](C)CO)C[C@@H]1C	n
Cc1ccccc1CS(=O)(=O)c1nnc([C@H](CC(C)C)NC(=O)OC(C)(C)C)o1	74.5
O=C(NCc1cccnc1)/C(=C/c1ccc(-c2ccc(Cl)cc2)o1)S(=O)(=O)c1ccccc1	359.7
O=C(CCl)NCc1cc(-c2ccc(Cl)cc2)no1	52
Fc1ccc(/C=N/N2CCCCC2)c(F)c1	n
COc1cc(C2C(C#N)=C(N)Oc3c2oc(CO)cc3=O)cc(OC)c1OC (stereo unspecified)	102
O=C(NCc1ccccc1)C1Cc2c(-c3ccc4c(c3)OCO4)ccnc2O1 (stereo unspecified)	133
O=C(Cc1ccc2c(c1)OCO2)NN=Cc1ccc([N+](=O)[O-])o1	137
CC(=O)Nc1ccc(NC2=C/C(=N/S(=O)(=O)c3cccs3)c3ccccc3C2=O)cc1	n
CN1CC=C2C(C#N)=C(N)C(C#N)(C#N)C(CCc3ccccc3)C2C1 (stereo unspecified)	n
CC(C)c1ccc(NC(=O)CCNS(=O)(=O)c2cccc3nonc23)cc1	53
O=C(Nc1c(F)cccc1F)c1ccc(-n2cncn2)nc1	53.5
COc1ccccc1C1c2c(C)nn(-c3ccccc3)c2NC(=O)C1NC(=O)c1ccccc1 (stereo unspecified)	n
O=C(C[C@@H]1C=C[C@@H](NC(=O)CN2CCOCC2)[C@H](CO)O1)NC1CCCCC1	n
CC1(Cc2ccc(Cl)s2)C(=O)Nc2c(Cl)ccc(Cl)c21 (stereo unspecified)	65.3
C[C@H](CO)N1C[C@H](C)[C@@H](CN(C)Cc2ccc(C(F)(F)F)cc2)Oc2ccc(NS(=O)(=O)c3ccc(F)cc3)cc2C1=O	n
CCCC[C@@]1(C2CCCC2)Cc2cc(OCC(=O)O)c(Cl)c(Cl)c2C1=O	n
O=C(O)CCC(NC(=S)Nc1ccccc1)C(=O)O (stereo unspecified)	n
Cc1ccc2oc(Nc3nc(C)c(C)c(C)n3)nc2c1	n
COc1ccc(/C=N/NC(=O)Cn2cnc3ccccc3c2=O)cc1OC	n
CCOC(=O)c1c(C)n(C)c2ccc(OCC(O)Cn3nc(C)c(Br)c3C)cc12 (stereo unspecified)	61.0
CO[C@H]1CN(C)C(=O)c2cc(NS(C)(=O)=O)ccc2OC[C@H](C)N(C(=O)NC(C)C)C[C@@H]1C	n
Nc1nc(F)nc2c1ncn2[C@@H]1O[C@H](CO)[C@@H](O)[C@H]1O	n
Cc1nc([N+](=O)[O-])c(Br)n1CC(=O)c1ccc(Br)cc1	n
CC(C)(C)OC(=O)N1CCCC(C(=O)Nc2cccc(C(=O)NCc3ccccc3)c2)C1 (stereo unspecified)	64
SMILES	PGC1a Ac signal
Clc1ccccc1CN(Cc1ccco1)Cc1nnnn1C1CCCC1	132.4
O=C(COC(=O)C1CC2CCCC(C1)C2=O)Nc1ccc(F)c(Cl)c1 (stereo unspecified)	n
O=C(C[C@H]1CC[C@@H](NC(=O)c2ccccc2)[C@H](CO)O1)Nc1ccc(-c2ccccc2)cc1	n
CC(=O)ON=C1C=CC(=C(C#N)c2ccccc2)C=C1	n
C[C@@H]1CN([C@@H](C)CO)S(=O)(=O)c2ccc(-c3ccccc3)cc2O[C@@H]1CN(C)C(=O)c1ccccc1F	n
COc1ccc(NC(=O)Nc2ccc3c(c2)C(=O)N([C@H](C)CO)C[C@H](C)[C@@H](CN(C)S(=O)(=O)c2ccc(Cl)cc2)O3)cc1	n
O=C(Nc1cccc(OC(F)(F)F)c1)c1ccc(-c2cccnc2)c2ccoc12	59
O=C(CCC1CCN(Cc2ccccc2Cl)CC1)NC1CC1	n
COc1ccc(C)cc1NS(=O)(=O)c1ccc(NC(=O)CN(c2cc([N+](=O)[O-])ccc2C)S(C)(=O)=O)cc1	474
CCOC(=O)COc1ccc(/C=C/[N+](=O)[O-])c(OCC(=O)OCC)c1	77.0
O=C(c1cc2ccccc2o1)N1CC=C(c2ccccc2)CC1	n
CCOc1ccc(NC(=O)c2cccc3c2C(=O)N(CCOC)C3)cc1	93.9
Cc1ccc(-c2csnn2)cc1	n
COc1ccc(S(=O)(=O)N(Cc2cc3ccc(OC)cc3[nH]c2=O)CC2COCCO2)cc1 (stereo unspecified)	n
COc1cc(OC)cc(C(=O)N[C@H](C(=O)OCC(=O)NC(=O)NC(C)(C)C)C(C)C)c1	n
C[C@@H]1CN([C@@H](C)CO)C(=O)c2ccccc2-c2ccccc2CO[C@@H]1CN(C)C(=O)Nc1cccc(Cl)c1Cl	n
CCCS(=O)(=O)c1nnnn1-c1cccc(OC)c1	72.8
C[C@H](CO)N1C[C@H](C)[C@@H](CN(C)CC2CCOCC2)Oc2ncc(Br)cc2C1=O	n
COc1ccc(-c2cnc3c(c2)C(=O)N([C@H](C)CO)C[C@H](C)[C@H](CN(C)S(=O)(=O)c2cccs2)O3)cc1	n
Cc1ccccc1S(=O)(=O)NCC[C@@H]1CC[C@H](NC(=O)C2CCOCC2)[C@@H](CO)O1	n
C[C@@H](C(=O)Nc1cc(C(F)(F)F)ccc1N1CCOCC1)N1C(=O)C2CC=CCC2C1=O (stereo partly specified)	n
C(=C\c1ccccc1)/CN1CCN(C(c2ccnc3ccccc23)c2nnnn2C2CCCCC2)CC1 (stereo unspecified)	64.7
COc1ccccc1OCCn1c(C(C)O)nc2ccccc21 (stereo unspecified)	56.8
COc1ccc(-c2ccc(/C=N/NC(=O)Cc3nnc(N)s3)o2)cc1Cl	n
